This is an account of results in article PMC7065716 (International Journal of Nanomedicine, 2020).

Series [1] concerns anti-cyclic citrullinated peptide antibody (anti-CCP). Put plainly: CFA-induced RA in rats: serum anti-CCP. It counts as in vivo, female Wister albino rats. Conditions: treated day 13-27, serum day 28. In short, it runs like this: (§1)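 Arthritis induced as three 0.4 mL subcutaneous plantar CFA injections (days 1, 4, 7); treatments given days 13–27 as topical gel 1 g/day on 4 cm2 shaved dorsum or oral 10 mg/kg/day. Eight rats per group. Day 28, 24 h after last dose, retro-orbital blood under diethyl ether; serum separated at 3000 rpm for 30 min, stored −20°C, assayed by ELISA kit. One-way ANOVA with Tukey test.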

The subject of series [2] is CFA-induced RA in rats. Put plainly: CFA-induced RA in rats: radiographic analysis. Conditions: day 28. The series is classed as in vivo, female Wister albino rats.
The subject of the next series is IL-6. In words: CFA-induced RA in rats: serum IL-6. Conditions: treated day 13-27, serum day 28, listed as oral DH. The series is classed as in vivo, female Wister albino rats. In short, it runs like this: as §1
The nature of another series: In vitro DH release. It counts as physicochemical. The note with it: dialysis bag, pH 5.5, 37 °C. In short, it runs like this: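 Formulation or free drug solution (3 mg drug equivalent) held in a cellophane dialysis bag (MWCO 12,000) wrapped on a cylinder. Bag placed in 30 mL PBS, pH 5.5, at 37 ± 0.5 °C, stirred 50 rpm. 3 mL sampled at 1, 2, 3, 5, 6, 7 and 8 h and replaced. UV read at 292 nm. Run in triplicate, mean ± SD, cumulative % released.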

The nature of series [3]: Pharmacokinetic analysis in rats. The series is classed as in vivo. Conditions: Wister albino, rat, plasma, 10 mg/kg. The essentials:
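Rats (200–250 g, six per group) fasted 10 h, then dosed 10 mg/kg by oral gavage or as 1 g gel on 4 cm2 shaved dorsum. Retro-orbital blood (0.5 mL, heparinized) taken 0.25–24 h; plasma stored −20°C. Plasma spiked with internal standard, extracted with tert-butyl methyl ether, reconstituted in acetonitrile:0.1% formic acid (80:20), analysed by LC-MS/MS on C18. Non-compartmental analysis; AUC by trapezoidal rule.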

Series [4] concerns CFA-induced RA in rats. In words: CFA-induced RA in rats: histopathology of knee joints, spleen and liver. It counts as in vivo, female Wister albino rats. The note with it: H&E. In short, it runs like this:
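CFA (0.4 mL) injected subcutaneously into hind-limb plantar surface on days 1, 4 and 7 in female rats, 180–200 g, 8 per group. From day 13 to 27: topical gel 1 g/day on 4 cm2 shaved dorsum, oral 10 mg/kg/day, or reference oral drug 0.1 mg/kg/day. On day 28, under pentobarbitone 50 mg/kg i.p., three knee joints per group plus spleen and liver fixed in 10% formalin saline for 24 h, H&E-stained and read by pathologist.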

For series [5] the following is noted: cited from earlier work.
Series [6] concerns cartilage oligomeric matrix protein (COMP). In words: CFA-induced RA in rats: serum COMP. The series is classed as in vivo, female Wister albino rats. The note with it: treated day 13-27, serum day 28. The essentials: as §1
The nature of a further series: Ex vivo skin permeation. It counts as in vitro ADME, rat. The essentials: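 Franz cell, 5.0 cm2 permeation area, 100 mL distilled-water receiver. Shaved rat skin mounted stratum corneum up. Donor: vesicle formulation equivalent to 3 mg drug, or drug solution as control. Run at 37 ± 2 °C, 100 rpm, 24 h, sampling at 1–24 h with medium replaced. UV read at 292. Lag time from x-intercept of the linear portion of the cumulative µg/cm2-versus-time plot; Jss (µg/cm2/h) and Kp (cm/h) calculated.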

Values joined by “and” are separate entries in the source; they are usually repeats but may differ in a detail not shown here. Equal entries are not always repeated. Structures can show the parent of a compound that is named as a salt.

On to `CN(Cc1cnc2nc(N)nc(N)c2n1)c1ccc(C(=O)N[C@@H](CCC(=O)O)C(=O)O)cc1` [MTX, methotrexate], for which the “Anti-CCP (serum)” value in [1] is given as 4.00 ± 0.03^a, b, c ng/mL. Moreover, in the series with CFA-induced RA in rats [2], the radiographic findings result is recorded as “almost normal soft tissue with disappearance of inflammatory signs”.

The AUC(0-inf) is the area under the concentration-time curve extrapolated to infinity. The low end stands for less exposure, the high end for more exposure. Usually Cmax stands for the maximum level reached in the sampled fluid or tissue. The AUC(0-t) is exposure summed from dosing to a finite time, without extrapolation to infinity. A higher AUC(0-t) goes with high exposure. The MRT is the average time that molecules of a dose stay in the body. By Tmax is commonly meant the time from dosing to the highest level. The term half-life denotes the time needed for the level to fall by half in the phase considered. One may read the Papp as a coefficient for how fast a substance crosses the barrier. In the case of `CN(C)[C@@H](CCOc1cccc2ccccc12)c1ccccc1` [DH, Dapoxetine hydrochloride], in the series with IL-6, the “IL-6 (serum)” value is recorded as “no significant effect”. In addition, in the series “In vitro DH release”, the “DH released in the first 3 h” value is recorded as “approximately 95%”. In series [3] (oral), this compound displayed an AUC(0-inf) of 734 ng·h/mL and a Cmax of 198 ng/mL. Also, in series [3] (po), the total exposure AUC(0-inf) was found to be 734 ± 51.1 ng·h/mL, the AUC(0-t) was found to be 701 ± 25.8 ng·h/mL, the concentration peaked (Cmax) at 198 ± 16.4 ng/mL and the MRT is 5.74 ± 1.56 h. Moreover, in [3] (po), the Tmax was found to be 1.5 ± 0.06 h and the half-life is 5.46 ± 2.87 h. Moreover, in the series on CFA-induced RA in rats [4], the knee joint histopathology result is “rough cerrated articular surface”, the liver histopathology result is on record as “marked congestion of central veins” and the spleen histopathology result is given as “marked activation in the macrophage in the white pulb”. For the same compound, the elimination half-life in series [5] is 1.31 h. Further, the “Anti-CCP (serum)” value in series [1] is listed as 4.64 ± 0.15^a, b, c, d, e ng/mL. Besides, the radiographic findings entry with CFA-induced RA in rats [2] was “significant and comparable inhibition of soft tissues swelling”. The “COMP (serum)” value in [6] is listed as 70.30 ± 5.73^a, b, c, d, e pg/mL. The compound further had a Papp in “Ex vivo skin permeation” (rat) of 0.944 ×10⁻⁶ cm/s. The “Lag Time” value in “Ex vivo skin permeation” (rat skin, Franz cell) came out at 91.10 ± 20.67 min. Also, the “Y5: Q24, cumulative amount permeated/unit area in 24 h” value in the series “Ex vivo skin permeation” (rat skin, Franz cell, 37 °C, 24 h) was found to be 135.6±17.0 µg/cm2. Further, the “Jss (drug flux, steady state)” value in “Ex vivo skin permeation” (rat skin, Franz cell, listed as DH solution) was 5.6±0.7 µg/cm2.h and 5.65± 0.71 µg/cm2.h.
